Data set [1] in a line: Partition coefficient (logP). Type of data set: physicochemical. The note with it: octanol/water.
Data set [2] addresses 5-hydroxytryptamine receptor 7 (Rattus norvegicus) (UniProt P32305). In words: Effect on basal adenylate cyclase activity relative to potency of methiothepin using rat 5-HT7 receptor expressed in HEK cells. The data set is classed as cell-based. The note with it: HEK293.
Data set [3] can be described thus: pKa. The data set is classed as physicochemical.
For data set [4], the target named is 5-hydroxytryptamine receptor 7 (Rattus norvegicus, UniProt P32305). In words: Binding affinity towards rat 5-HT7 receptor expressed in HEK cells. The data set is classed as cell-based, HEK293. The procedure, abridged: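 Membranes of HEK cells expressing rat 5-HT7, resuspended in 50 mM Tris HCl pH 7.4 with 0.5 mM EDTA, 10 mM MgSO4, 2 mM CaCl2, 10 µM pargyline, 0.1% ascorbic acid; 20 µg protein with 0.3 nM [3H]5-CT, 2 h at room temperature; nonspecific binding with 10 µM 5-HT; filtration, scintillation counting; IC50 by log regression, Ki via Cheng-Prusoff.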
5-hydroxytryptamine receptor 7, sequence (P32305 whole entry): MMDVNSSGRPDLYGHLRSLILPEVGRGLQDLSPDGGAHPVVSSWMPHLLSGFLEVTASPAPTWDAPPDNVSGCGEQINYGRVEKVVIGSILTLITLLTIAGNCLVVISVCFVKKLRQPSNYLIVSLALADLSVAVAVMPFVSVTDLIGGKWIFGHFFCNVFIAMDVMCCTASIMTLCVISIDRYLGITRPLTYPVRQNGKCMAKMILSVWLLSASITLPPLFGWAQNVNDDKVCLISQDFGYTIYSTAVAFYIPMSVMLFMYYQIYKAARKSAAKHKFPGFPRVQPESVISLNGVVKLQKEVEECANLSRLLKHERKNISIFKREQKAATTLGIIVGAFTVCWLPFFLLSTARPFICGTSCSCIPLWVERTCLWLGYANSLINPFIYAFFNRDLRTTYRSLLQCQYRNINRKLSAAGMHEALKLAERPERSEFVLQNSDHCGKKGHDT

Values joined by “and” are separate entries in the source; they are usually repeats but may differ in a detail not shown here. Identical values can stand only once.

5-hydroxytryptamine receptor 7 (Rattus norvegicus), sequence (P32305 whole entry): as above

For `CCN(CCCN1CCc2cc(OC)ccc2C1)S(=O)(=O)c1ccccc1`, the logP in data set [1] (read-out: logP) stood at 3.1. The cAMP in data set [2] was -93%. Besides, the pKa in data set [3] was 7.4. The Ki in data set [4] was found to be 54 nM.

Regarding `CCN(CCCN1CCc2cc(OC)ccc2C1)S(=O)(=O)c1ccc(OC)cc1`, in data set [1] (read-out: logP), the logP was 3.3. Moreover, the cAMP in data set [2] is -94%. Further, in data set [3], the pKa stood at 7.4. The same molecule came in with an inhibitory constant (Ki) in data set [4] of 29 nM.

`CCN(CCCN1CCc2cc(OC)ccc2C1)S(=O)(=O)c1ccc(C)cc1`: in data set [1] (read-out: logP), the logP stood at 3.8. The cAMP in data set [2] was -95%. This molecule came in with a pKa in data set [3] of 7.4. The same molecule had a Ki in data set [4] of 11 nM.

For the molecule `COc1ccc2c(c1)CCN(CCCNS(=O)(=O)c1ccccc1)C2`, the logP in data set [1] (read-out: logP) came to 2.3. In addition, in data set [2], the cAMP was -36%. The molecule further had a pKa in data set [3] of 7. This molecule returned a Ki in data set [4] of 75 nM.

For the molecule `COc1ccc2c(c1)CCN(CCCNS(=O)(=O)c1ccc(C)cc1)C2`, in data set [1] (read-out: logP), the logP came out at 3. Further, in data set [2], the cAMP was -61%. Further, in data set [3], the pKa amounted to 7. The Ki in data set [4] is 520 nM.

On to `CSc1ccc2c(c1)[C@@H](N1CCN(C)CC1)Cc1ccccc1S2`, for which, in data set [1] (read-out: logP), the logP was determined as 3.4. Further, in data set [2], the cAMP is -100%. The molecule also gave a pKa in data set [3] of 8.1.

Take `CCN(CCCN1CCN(c2ccccc2OC)CC1)S(=O)(=O)c1ccc(C)cc1`: the cAMP in data set [2] was -93%. In data set [4], this molecule displayed a Ki of 19 nM.

`CCN(CCCN1CCc2cc(OC)ccc2C1)S(=O)(=O)c1cccc2ccccc12`: the logP in data set [1] (read-out: logP) was determined as 4.3. The cAMP in data set [2] is -91%. The same molecule displayed a pKa in data set [3] of 7.4. In data set [4], this molecule had an inhibition constant Ki of 19 nM.

As for `COc1ccc2c(c1)CCN(CCCNS(=O)(=O)c1cccc3ccccc13)C2`, in data set [1] (read-out: logP), the logP came to 3.6. The cAMP in data set [2] was -104%. The pKa in data set [3] was determined as 7. In data set [4], this molecule displayed a Ki of 360 nM.

As for `Cc1cccc(S(=O)(=O)N2CCC[C@@H]2CCN2CCC(C)CC2)c1` [SB-258741], the logP in data set [1] (read-out: logP) came out at 3.7. Also, the pKa in data set [3] came out at 10.4. Also, the inhibitory constant (Ki) in data set [4] was determined as 3 nM.

Take `COc1ccccc1N1CCN(CCNS(=O)(=O)c2ccc(C)cc2)CC1`: the logP in data set [1] (read-out: logP) was 2.2. For the same molecule, the cAMP in data set [2] is -66%. In data set [3], this molecule yielded a pKa of 7.4. In data set [4], this molecule had a Ki of 75 nM.

`CC1CCN(CC[C@H]2CCCN2S(=O)(=O)c2cccc(O)c2)CC1`: in data set [1] (read-out: logP), the logP was found to be 2.7. In data set [3], the pKa stood at 10.4. Moreover, the affinity in data set [4] corresponds to a Ki of 1 nM.

Consider `COc1ccc2[nH]cc(C3=CCN(Cc4ccccc4)CC3)c2c1`, for which the logP in data set [1] (read-out: logP) was determined as 4.3. Further, in data set [2], the cAMP was -65%. The same molecule returned a pKa in data set [3] of 7.7. Besides, the Ki in data set [4] came to 1100 nM.

As for `COc1ccc2c(c1)N(CCN(C)C)CCO2`, the logP in data set [1] and in data set [1] (read-out: logP) was 1.6 throughout. Besides, the pKa in data set [3] is 8.6. Besides, the Ki in data set [4] was 1180 nM and 1100 nM.

Take `COc1ccccc1N1CCN(CCCNS(=O)(=O)c2ccc(C)cc2)CC1`: in data set [1] (read-out: logP), the logP came to 2.6. The cAMP in data set [2] was -20%. This molecule also displayed a pKa in data set [3] of 7.5. In data set [4], this molecule showed a Ki of 52 nM.

`COc1ccc(S(=O)(=O)NCCCN2CCN(c3ccccc3OC)CC2)cc1`: in data set [1] (read-out: logP), the logP came to 2.1. For the same molecule, the cAMP in data set [2] was -35%. This molecule also had a pKa in data set [3] of 7.5. Further, the Ki in data set [4] is 100 nM.

`CC1CCN(CC[C@H]2CCCN2S(=O)(=O)c2cccc3ccccc23)CC1`: the logP in data set [1] (read-out: logP) came to 4.2. Further, in data set [3], the pKa was determined as 10.4. In addition, the Ki in data set [4] is 10 nM.

For `COc1ccc(S(=O)(=O)NCCCN2CCc3cc(OC)ccc3C2)cc1`, in data set [1] (read-out: logP), the logP was 2.5. For the same molecule, the cAMP in data set [2] was -84%. The molecule also had a pKa in data set [3] of 7. In data set [4], this molecule had a Ki of 1200 nM.

For the molecule `COc1ccc2c(c1)c(CCN(C)C)cn2C`, the log partition coefficient (logP) in data set [1] (read-out: logP) turned out to be 2.7. Also, the cAMP in data set [2] was -7%. In addition, the pKa in data set [3] turned out to be 9.2. The molecule further showed a Ki in data set [4] of 1180 nM.

The values are drawn from ChEMBL document CHEMBL1138796, “Novel 5-HT7 receptor inverse agonists. Synthesis and molecular modeling of arylpiperazine- and 1,2,3,4-tetrahydroisoquinoline-based arylsulfonamides” (J Med Chem, 2004).
